# Experimental data from different studies.
# Protocols differ between the studies behind these lines.
# Read-out: cell growth or viability
Structure (SMILES),cell line,assay,conditions,endpoint,value
N.N.[Cl][Pt][Cl],A-431,MTT,"24 h, dark",IC50,40100 nM
CC[C@H](C)[C@H](N)C(=O)O[C@]1(CC)C(=O)OCc2c1cc1n(c2=O)Cc2cc3cc4c(cc3nc2-1)OCO4,HepG2,MTT,,IC50,98 nM
N.N.[Cl][Pt][Cl],A-431,SRB,,EC50,1800 nM
CC[C@@]1(OC(=O)CN)C(=O)OCc2c1cc1n(c2=O)Cc2cc3cc4c(cc3nc2-1)OCO4,HepG2,MTT,,IC50,25 nM
CCOC(=O)C1=C(N)N(c2ccc(C(=O)OCC)cc2)C(O)=C(C#N)C12C(=O)Nc1ccccc12 (stereo not shown),HepG2,MTT,"25 µM, 24 h",viability,26.3%
CCC1(OC(=O)C(C)c2ccc3cc(OC)ccc3c2)C(=O)OCc2c1cc1n(c2=O)Cc2cc3cc4c(cc3nc2-1)OCO4 (stereo not shown),HepG2,MTT,,IC50,3500 nM
COc1cc(OC)c(/C=C/S(=O)(=O)Nc2ccc(OC)c(N)c2)c(OC)c1,RF1,trypan blue,96 h,IC50,4 nM
N.N.[Cl][Pt][Cl],Huh-7,MTT,20 µM,inhibition,76.4%
N.N.O=C([O-])C1(C(=O)[O-])CCC1.[Pt+2],PNT2,MTT,96 h,IC50,27000 nM
N.N.[Cl][Pt][Cl],HEK-293T,XTT,24 h,IC50,64400 nM
CC[C@@]1(OC(=O)[C@@H](N)CCCCN)C(=O)OCc2c1cc1n(c2=O)Cc2cc3cc4c(cc3nc2-1)OCO4,HepG2,MTT,,IC50,35 nM
N.N.[Cl][Pt][Cl],CCD-18Co,ATP luminescence,,GI50,1.1 µg/mL
CC1=C(O)C(=O)C=C2C1=CC=C1[C@@]2(C)CC[C@@]2(C)[C@@H]3C[C@](C)(C(=O)O)CC[C@]3(C)CC[C@]12C,HepG2,MTT,20 µM,inhibition,92%
